Data reported in PMC5573236 (Oncogene, 2008).

Key:
LNCaP cells [1] = assay: MTT proliferation assay, LNCaP cells; format: cell-based
[2] = system: estrogen receptor-α (ERα); details: estradiol stimulation; ref Pink and Jordan, 1996; cited from earlier work
MCF-7 cells = assay: MTT proliferation assay, MCF-7 cells; format: cell-based; details: same concentrations as used for Protac-B
T47D cells = assay: MTT proliferation assay, T47D cells; format: cell-based; details: same concentrations as used for Protac-B
[3] = biological target: VHL-Elongin B-Elongin C protein complex (Homo sapiens, UniProt P40337+Q15369+Q15370); assay: Fluorescence polarization competitive binding assay with VHL; details: FP competition assay; negative control
PC-3 cells = assay: MTT proliferation assay, PC-3 cells; format: cell-based; details: 72 h, same concentrations as used on LNCaP cells
In short: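 Cells were grown in phenol-red-free RPMI 1640 with 10% FBS, 37 °C, 5% CO2, and seeded at 10 000/well. Test compound or free hormone at matched concentrations was added 24–48 h after plating; the PC-3 exposure was 72 h. MTT read-out: medium removed, DMSO solubilisation, absorbance 550 nm. Single triplicate experiment, representative of three.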

androgen receptor (AR) = assay: Western blot of AR protein levels in LNCaP cells; format: cell-based; details: 72 h, increasing concentrations that inhibited proliferation
LNCaP cells [4] = assay: Cell cycle profile by flow cytometry; format: cell-based; details: 72 h, propidium iodide staining
In short: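 LNCaP cells kept at 37 °C, 5% CO2, in phenol-red-free RPMI 1640 with 10% FBS. Plated at 30 000 cells per cm2 and treated from 24–48 h after plating. Trypsinised, pelleted at 250 g for 5 min, fixed in 70% ethanol and held at −20 °C. Just before acquisition, stained with 3.4 mM sodium citrate, 0.3% Triton X-100, propidium iodide 0.1 mg/ml and RNase A 20 μg/ml, then run on a flow cytometer.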

Molecule: C[C@]12CCC(=O)C[C@@H]1CC[C@@H]1[C@@H]2CC[C@]2(C)[C@@H](O)CC[C@@H]12 [DHT, dihydroxytestosterone]
- effect on LNCaP cell proliferation (LNCaP cells [1]; DHT used at the IC50 of Protac-A (12.5 μM)): no effect

Molecule: C[C@]12CC[C@@H]3c4ccc(O)cc4CC[C@H]3[C@@H]1CC[C@@H]2O [estradiol, 17β-estradiol]
- decrease in ERα levels [2]: approximately 50%
- effect on proliferation of MCF-7 cells (MCF-7 cells): no effect
- effect on proliferation of T47D cells (T47D cells): no effect

Molecule: H-Leu-Ala-Ala-Tyr-Ile-Gly-Gly-[D-Arg]9-OH [mutant pentapeptide-G-G-(Arg)9]
- binding to VHL [3]: did not detectably bind

Molecule: Leu-Ala-Pro(OH)-Tyr-Ile-Gly-Gly-(D-Arg)9 [Protac-AA]
- effect on proliferation of PC-3 cells (PC-3 cells): not affected
- increase of activity (IC50, LNCaP) over Protac-A (LNCaP cells [1]; 72 h and 144 h): three to seven
- AR protein levels in LNCaP cells (androgen receptor (AR)): reduced
- cell cycle effect in LNCaP cells (LNCaP cells [4]): cell cycle arrest in G1
